Assay outcomes: PubChem, Broad Institute
E-sel inducer: E-selectin induction in HUVECs, primary screen, imaging, HUVEC, immunofluorescence imaging, single point. P16581. AID 686992, 2013. activation, % at 7.58 µM. 260,000 tested, 0.37% active. normalized: neutral wells 0, TNF-alpha wells 100;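 active = mean E-selectin-positive cell signal at least 10% of the positive control, reached in at least 60% of replicates, without over 20% cell loss; inconclusive = no rule given, readout overlaps actives, possibly toxicity-flagged; inactive = the rest, including those meeting only one limit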
Target sequence (P16581 whole entry, looked up): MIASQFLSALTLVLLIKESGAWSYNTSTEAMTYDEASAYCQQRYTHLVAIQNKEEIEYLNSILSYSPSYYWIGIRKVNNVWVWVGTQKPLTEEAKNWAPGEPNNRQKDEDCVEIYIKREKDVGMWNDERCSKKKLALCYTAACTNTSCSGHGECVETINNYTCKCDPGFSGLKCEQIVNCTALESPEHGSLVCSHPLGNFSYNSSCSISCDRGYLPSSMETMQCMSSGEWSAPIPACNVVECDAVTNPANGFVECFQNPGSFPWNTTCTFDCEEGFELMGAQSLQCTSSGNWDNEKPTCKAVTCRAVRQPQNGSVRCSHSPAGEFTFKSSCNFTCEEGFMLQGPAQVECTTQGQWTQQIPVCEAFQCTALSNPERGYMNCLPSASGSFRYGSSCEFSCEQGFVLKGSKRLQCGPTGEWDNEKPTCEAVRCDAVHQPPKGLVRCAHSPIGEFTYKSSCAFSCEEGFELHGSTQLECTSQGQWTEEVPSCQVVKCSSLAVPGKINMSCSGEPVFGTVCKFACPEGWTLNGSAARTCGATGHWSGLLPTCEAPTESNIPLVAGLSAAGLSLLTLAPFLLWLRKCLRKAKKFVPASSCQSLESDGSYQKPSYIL
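Test system: HUVEC; input: 3,000 HUVEC/well; measured by: immunofluorescence imaging; read-out: % PE-positive cells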
Ecoli rRNA inh: reduced GFP signal of wild-type E. coli, primary screen, bacterial rRNA inhibitor project, GFP/RFP fluorescence, OD600, single point. E. coli WT GFP vs humanized-ribosome RFP mutants, 24 h; hits give low values; DMSO median 0, no signal -100. GFP signal change (wild-type ribosome), % (concentration not given with the values). 350,000 tested, 1.6% active;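 active = significant combined selectivity score with lowered wild-type GFP, culture density cut under 30%, mutant RFP and density less affected; inactive = any of these conditions unmet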
EWS-Fli block: EWS/Fli-driven NR0B1 reporter inhibitors, primary screen, A673 cells, NR0B1 luciferase, luminescence, MLPCN library. viability-normalised. inhibition, % at 12.6 µM. 350,000 tested, 0.67% active;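 active = mean inhibition of at least 50% after viability correction, with every replicate also passing that limit; inconclusive = mean reaches 50% but only one of two replicates passes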;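 note: firefly luciferase signal divided by Alamar Blue viability fluorescence both relative to DMSO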
LGR2 inh: inhibitors of bursicon-induced LGR2 CRE-luciferase signal, primary screen, cell-based, HEK293, CRE-luciferase reporter, bursicon stimulation; inhibition, % at 9.99 µM; AID 720647, 2013; bursicon-stimulated, 4 h; 380,000 tested, 0.35% active;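 active = drop in luminescence signal, shown as inhibition above about 50% in the replicate tests, limit read from the data, passing the limit was not always enough; inconclusive = probably only some replicates passing the limit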;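 note: agonist challenge used bursicon conditioned medium at about half maximal strength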
Active calls of the source: *; ? = inconclusive; nt = no result shown. Most compounds without a hit are left out; they make up all but 2.4% or so of the library.

SMILES	E-sel inducer	Ecoli rRNA inh	EWS-Fli block	LGR2 inh
Cc1ccc(-c2cc(-c3ccccc3)cc(-c3ccccc3)[n+]2-c2ccccc2)cc1	-0.1	-55.5	61.0*	-1.9
COC(=O)[C@H]1[C@H](CO)[C@H]2Cn3c(ccc(C4=CCCCC4)c3=O)[C@@H]1N2C(=O)NC(C)C	0.0	-1.3	2.9	-3.9
COC(=O)[C@@H]1[C@@H](CO)[C@@H]2Cn3c(ccc(-c4ccccc4)c3=O)[C@H]1N2C(=O)c1ccccc1F	0.0	0.0	3.9	3.7
COC(=O)[C@H]1[C@H](CO)[C@H]2Cn3c(ccc(C4=CCCCC4)c3=O)[C@@H]1N2Cc1ccccc1OC	-0.8	-5.6	-6.7	5.5
CCC(=O)N1[C@@H]2Cn3c(ccc(-c4ccc(F)cc4)c3=O)[C@H]1[C@@H](C(=O)OC)[C@@H]2CO	-0.4	2.2	-6.0	6.1
COC(=O)C1=C(C(=O)OC)C2OC1c1cc3ccccc3cc12	0.6	-18.7*	2.2	?
COCC#Cc1ccc([C@H]2[C@H](CO)N3CCCCN(C(=O)Cc4ccccn4)C[C@@H]23)cc1	0.4	-1.5	-16.8	-14.8
COC(=O)[C@@H]1[C@@H](CO)[C@@H]2Cn3c(ccc(-c4ccccc4F)c3=O)[C@H]1N2Cc1ccccc1	-0.8	-2.0	-0.8	-7.7
COc1ccc(CN2Cc3cnnn3-c3ccccc3C2C#N)cc1 (stereo not given)	-0.2	-60.4	?	96.5*
CCCCCC[N+](=O)[O-]	nt	1.0	-0.6	-1.0
CN(C)c1ccc(-[n+]2c(-c3ccccc3)cc(-c3ccccc3)cc2-c2ccccc2)cc1	nt	-59.0	52.5*	20.4
CC[N+](C)(CC)CCCCOc1ccc2c(c1)C(=O)c1cc(OCCCC[N+](C)(CC)CC)ccc1-2	nt	-52.6*	9.9	3.3
COc1ccc(CN2CCCC(C(=O)c3cccc(Cl)c3)C2)cc1 (stereo not given)	0.2	-13.3	7.3	2.7
CN1[C@@H]2CN(CC(F)(F)F)C[C@H]1C2c1ccc(Br)cc1 (stereo not given in full)	nt	-4.1	nt	nt
O=C(O)[C@H]1[C@H](CO)[C@H]2Cn3c(ccc(-c4cccnc4)c3=O)[C@@H]1N2S(=O)(=O)c1ccccc1F	0.5	1.1	-0.7	2.8
Cc1ccccc1-n1c(/C=C/c2ccccn2)nc2ccccc2c1=O	-0.3	4.3	-28.2	-19.6
CN(C)CC#Cc1ccc([C@@H]2[C@@H](CO)N3CCCCN(C(=O)Cc4ccccn4)C[C@H]23)cc1	0.2	6.2	-4.9	-3.3
Cc1cccc(S(=O)(=O)N2[C@@H]3Cn4c(ccc(-c5ccc(F)cc5)c4=O)[C@H]2[C@@H](C(=O)O)[C@@H]3CO)c1	-0.2	-2.4	-9.0	12.5
N#CC1c2ccccc2-n2nncc2CN1Cc1cc(Cl)cc(Cl)c1 (stereo not given)	0.4	-52.2	62.5*	102.0*
COc1cc2c(cc1OC)-c1c(OC)c(OC)cc3c1[C@H](C2)[N+](C)(C)CC3	nt	-24.6*	-5.3	-18.5
C=C1C(=O)OC2CC3(C)OC3CCC(C)=CC(OC(C)=O)C12 (stereo not given)	-2.3	8.3	-1.0	40.0*
CC(=O)OC12COC1CC(O)C1(C)C(=O)C(O)C3=C(C)C(O)CC(O)(C(OC(=O)c4ccccc4)C21)C3(C)C (stereo not given)	2.1	4.8	72.6*	-21.7
CCC1C(c2cc(OC)c(OC)c(OC)c2)c2cc3c(cc2OC1N1CCCC1)OCO3 (stereo not given)	0.5	-1.1	55.9*	11.4
Cc1c(C(c2ccc(O)cc2)c2c(O)c3ccccc3oc2=O)c(=O)n(-c2ccccc2)n1C (stereo not given)	0.6	-13.7*	6.3	4.4
COC(=O)C[C@]1(C(=O)OC)CN(C#N)N(c2ccc(Cl)cc2)C12c1ccccc1-c1ccccc12	nt	17.6	nt	77.9*
SMILES	E-sel inducer	Ecoli rRNA inh	EWS-Fli block	LGR2 inh
CN1Cc2cnnn2-c2ccccc2C1C#N (stereo not given)	-0.2	10.4	4.6	5.8
COc1cc2c(cc1O)C[C@H]1c3c(cc(O)c(OC)c3-2)CCN1C	0.3	nt	3.4	0.0
CS(=O)(=O)N1C[C@@H]2N[C@H](C1)C2c1ccccc1 (stereo not given in full)	nt	0.3	nt	nt
CC(=O)O[C@@]12CO[C@@H]1C[C@H](OC1OCC(O)C(O)C1O)[C@@]1(C)C(=O)[C@H](O)C3=C(C)[C@@H](OC(=O)[C@H](O)[C@@H](NC(=O)c4ccccc4)c4ccccc4)C[C@@](O)([C@@H](OC(=O)c4ccccc4)C12)C3(C)C (stereo not given in full)	nt	nt	55.3*	13.2
CCCCCCCCCCCCCCCC[N+](C)(C)C	-2.4	nt	57.0*	38.5
CC(=O)O[C@@]12CO[C@@H]1C[C@@H](O)[C@@]1(C)C(=O)[C@H](O)C3=C(C)[C@@H](OC(=O)[C@H](O)[C@@H](NC(=O)c4ccccc4)c4ccccc4)C[C@@](O)([C@@H](OC(=O)c4ccccc4)C12)C3(C)C (stereo not given in full)	nt	nt	55.1*	nt
CCCNC(=O)[C@H]1[C@H](CO)[C@H]2Cn3c(cccc3=O)[C@H]2N1CC	-0.5	0.2	6.8	5.8
CCCNC(=O)N1[C@@H]2Cn3c(ccc(-c4cccc(C(=O)N(C)C)c4)c3=O)[C@H]1[C@@H](C(=O)O)[C@@H]2CO	-0.1	2.4	15.2	2.0
COC(=O)[C@H]1[C@H](CO)[C@H]2Cn3c(ccc(-c4cncnc4)c3=O)[C@@H]1N2S(=O)(=O)c1ccccc1C	-0.3	3.2	5.2	-14.0
C[n+]1c(-c2ccccc2)c2cc(N)ccc2c2ccc(N)cc21	9.1	nt	11.2	78.6*
Cc1ccc(-c2cc(-c3ccc(C)cc3)[n+](C)o2)cc1	0.0	nt	nt	7.1
COc1ccc(CN2Cc3cnnn3-c3ccccc3C2c2ccccc2)cc1 (stereo not given)	0.1	-19.1	30.2	23.4
O=C1NC(=O)C2(Cc3cc([N+](=O)[O-])ccc3N3CCN(C(=O)c4ccccc4)CC32)C(=O)N1 (stereo not given)	nt	-29.3*	-5.6	18.5
COc1cc(C2c3cc4c(cc3CC3COC(=O)C32)OCO4)cc(OC)c1O (stereo not given)	5.5	-52.6	49.1	-2.7
C[C@H]1CCC/C=C/[C@@H]2C[C@H](O)C[C@H]2[C@@H](O)/C=C/C(=O)O1	-0.4	9.2	72.7*	28.0
c1ccc(-c2cc(-c3ccccc3)[n+](-c3ccccc3)c(-c3ccccc3)c2)cc1	-2.8	-54.4	68.9*	102.5*
